The values that follow come from ChEMBL document CHEMBL4020714, “Design, synthesis, and evaluation of curcumin derivatives as Nrf2 activators and cytoprotectors against oxidative death” (Eur J Med Chem, 2017).

Each structure is given as a SMILES string. Activity calls are given as the source filed them. No cut-off for these calls is given here.

Data set [1] has as its target T1, Nuclear factor erythroid 2-related factor 2 (Homo sapiens) (UniProt Q16236).
T1 sequence (whole entry): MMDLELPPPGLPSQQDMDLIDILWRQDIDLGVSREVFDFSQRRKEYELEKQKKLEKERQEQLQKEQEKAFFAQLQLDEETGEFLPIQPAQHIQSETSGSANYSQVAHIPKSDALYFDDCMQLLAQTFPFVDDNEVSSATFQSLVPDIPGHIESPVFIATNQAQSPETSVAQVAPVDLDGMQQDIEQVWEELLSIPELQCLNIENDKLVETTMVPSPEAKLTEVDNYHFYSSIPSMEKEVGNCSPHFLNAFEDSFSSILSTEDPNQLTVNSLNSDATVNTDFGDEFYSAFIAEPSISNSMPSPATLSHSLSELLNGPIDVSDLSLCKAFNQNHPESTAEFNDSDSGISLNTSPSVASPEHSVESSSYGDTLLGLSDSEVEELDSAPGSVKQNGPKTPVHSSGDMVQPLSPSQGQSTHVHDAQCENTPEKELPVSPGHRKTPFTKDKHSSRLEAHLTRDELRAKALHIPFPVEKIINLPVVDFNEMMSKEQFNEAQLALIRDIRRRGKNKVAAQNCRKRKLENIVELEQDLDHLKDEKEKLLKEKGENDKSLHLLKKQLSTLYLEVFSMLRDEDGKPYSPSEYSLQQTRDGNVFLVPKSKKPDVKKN
As to the kind of experiment: Activation of Nrf2 in human HepG2 cells assessed as cytoprotection against t-BHP-induced oxidative cell death at 5 uM incubated for 24 hrs followed by compound removal with subsequent incubation with 900 uM of t-BHP for 6 hrs by MTT assay. It counts as cell-based. Summed up: (§1)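 HepG2 cells (5×10^3/well) seeded and grown 24 h in 1640 medium with 10% FBS at 37 °C and 5% CO2. Compound is added for 24 h, then removed, and cells are challenged with 900 μM t-BHP for 6 h at 37 °C. MTT (0.5 mg/mL) is added for 4 h, formazan dissolved in DMSO, and absorbance read at 570 nm. Where used, inhibitors are added 1 h before compound. Mean ± SD of three independent experiments.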
Background: Tetrazolium assays rely on reduction of a dye to a coloured formazan, in cell work by metabolically active cells.

For data set [2], the system named is HepG2. As to the kind of experiment: Antioxidant activity against t-BHP-induced oxidative stress in human HepG2 cells assessed as inhibition of intracellular ROS accumulation incubated for 24 hrs followed by t-BHP addition for 3 hrs by DCFH-DA staining based flow cytometric analysis. Type of data set: functional, cell-based. Summed up: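 HepG2 cells (4×10^5/well) exposed to compound (1.25, 2.5 or 5 μM) or DMSO for 24 h, then to 900 μM t-BHP for 3 h. Cells collected, stained with 3 μM DCFH-DA for 30 min at 37 °C in the dark, washed with PBS, and analysed at once by flow cytometry (FITC channel). Values normalised to the corresponding control.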
For orientation: In flow cytometry, cells or beads pass a laser one at a time.

In data set [3] the test system is HepG2. As to the kind of experiment: Cytotoxicity against human HepG2 cells assessed as reduction in cell viability at 5 uM after 24 hrs by MTT assay. It counts as cell-based. The settings on record: hepg2, 24 h. An outline of the steps:
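MTT viability in HepG2 cells (5×10^3/well) after 24 h exposure to compound at 5 μM. Formazan dissolved in DMSO and absorbance read at 570 nm. Mean ± SD of three independent experiments.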

Data set [4] has as its target T1, Nuclear factor erythroid 2-related factor 2 (Homo sapiens). The experiment in a line: Activation of Nrf2 in human HepG2 cells assessed as increase in nuclear Nrf2 expression level after 3 hrs by Western blot analysis. It counts as cell-based. Summed up: (§2)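 HepG2 cells (2×10^6/well) treated at the indicated concentrations and times. Whole-cell lysates, or nuclear and cytoplasmic fractions, are prepared and quantified by BCA. Samples are run at 40 μg/lane on 12% SDS-PAGE, transferred to nitrocellulose, probed with specific antibodies and HRP secondary (1/5000), and detected by ECL. Where used, LY294002 (15 μM), SP600125 (25 μM) or DTT (400 μM) is added 1 h before compound.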
In general terms: A western blot detects proteins with antibodies after separation by electrophoresis.

For data set [5] the target is unchanged. The experiment in a line: Activation of Nrf2 in human HepG2 cells assessed as increase in HO-1 expression level after 24 hrs by Western blot analysis. It counts as cell-based. An outline of the steps: as §2
For data set [6] the target is unchanged. The experiment in a line: Activation of Nrf2 in human HepG2 cells assessed as increase in cytosolic Nrf2 expression level at 5 uM after 12 hrs by Western blot analysis. Type of data set: cell-based. An outline of the steps:
as §2

Data set [7] shares this target. As to the kind of experiment: Activation of Nrf2 in human HepG2 cells assessed as increase in cytosolic Nrf2 expression level after 3 hrs by Western blot analysis. Type of data set: cell-based. An outline of the steps: as §2
Data set [8] has the same target. As to the kind of experiment: Activation of Nrf2 in human HepG2 cells assessed as cytoprotection against t-BHP-induced oxidative cell death at 5 uM incubated for 24 hrs followed by compound removal with subsequent incubation with 900 uM of t-BHP for 6 hrs in presence of 10 uM GCL inhibitor BSO for 1 hr prior to compound treatment by MTT assay. Type of data set: cell-based. Summed up: as §1

Data set [9] shares this target. The experiment in a line: Activation of Nrf2 in human HepG2 cells assessed as cytoprotection against t-BHP-induced oxidative cell death at 5 uM incubated for 24 hrs followed by compound removal with subsequent incubation with 900 uM of t-BHP for 6 hrs in presence of 15 uM PI3K/Akt inhibitor LY294002 for 1 hr prior to compound treatment by MTT assay. Type of data set: cell-based. Summed up: as §1

Data set [10] shares this target. As to the kind of experiment: Activation of Nrf2 in human HepG2 cells assessed as increase in HO-1 expression level at 5 uM in presence of 25 uM JNK inhibitor SP600125 for 1 hr prior to compound treatment by Western blot analysis. It counts as cell-based. Summed up: as §2
Data set [11] shares this target. As to the kind of experiment: Activation of Nrf2 in human HepG2 cells assessed as increase in GCLC expression level at 5 uM in presence of 15 uM PI3K/Akt inhibitor LY294002 for 1 hr prior to compound treatment by Western blot analysis. Type of data set: cell-based. An outline of the steps:
as §2

The target of data set [12] is Kelch-like ECH-associated protein 1 (Homo sapiens) (UniProt Q14145). As to the kind of experiment: Induction of keap1-dependent Nrf2 stabilization in human HepG2 cells assessed as upregulation of total Nrf2 level at 5 uM pretreated for 3 hrs followed by coincubation with 5 ug/ml cycloheximide for 24 hrs by Western blot analysis. Type of data set: cell-based. Summed up:
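HepG2 cells pretreated with or without 5 μM compound for 3 h, then given 5 μg/mL cycloheximide for the indicated periods (up to 24 h). Total lysates are immunoblotted for Nrf2. Half-life is obtained by fitting a single-phase decay model.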

The target in data set [13] is T1, Nuclear factor erythroid 2-related factor 2 (Homo sapiens). As to the kind of experiment: Activation of Nrf2 in human HepG2 cells assessed as cytoprotection against t-BHP-induced oxidative cell death at 5 uM incubated for 24 hrs followed by compound removal with subsequent incubation with 900 uM of t-BHP for 6 hrs in presence of 100 uM iron chelator DFO for 1 hr prior to compound treatment by MTT assay. It counts as cell-based. An outline of the steps:
as §1

For data set [14] the target is unchanged. The experiment in a line: Activation of Nrf2 in human HepG2 cells assessed as cytoprotection against t-BHP-induced oxidative cell death at 5 uM incubated for 24 hrs followed by compound removal with subsequent incubation with 900 uM of t-BHP for 6 hrs in presence of 100 nM copper chelator NEO for 1 hr prior to compound treatment by MTT assay. Type of data set: cell-based. An outline of the steps: as §1

Data set [15] shares this target. The experiment in a line: Activation of Nrf2 in human HepG2 cells assessed as cytoprotection against t-BHP-induced oxidative cell death at 5 uM incubated for 24 hrs followed by compound removal with subsequent incubation with 900 uM of t-BHP for 6 hrs in presence of 400 uM DTT for 1 hr prior to compound treatment by MTT assay. Type of data set: cell-based. Summed up: as §1

The target is the same in data set [16]. As to the kind of experiment: Activation of Nrf2 in human HepG2 cells assessed as increase in GCLM expression level after 3 hrs by Western blot analysis. It counts as cell-based. An outline of the steps: as §2

Chain of Kelch-like ECH-associated protein 1 (Homo sapiens) (Q14145 whole entry): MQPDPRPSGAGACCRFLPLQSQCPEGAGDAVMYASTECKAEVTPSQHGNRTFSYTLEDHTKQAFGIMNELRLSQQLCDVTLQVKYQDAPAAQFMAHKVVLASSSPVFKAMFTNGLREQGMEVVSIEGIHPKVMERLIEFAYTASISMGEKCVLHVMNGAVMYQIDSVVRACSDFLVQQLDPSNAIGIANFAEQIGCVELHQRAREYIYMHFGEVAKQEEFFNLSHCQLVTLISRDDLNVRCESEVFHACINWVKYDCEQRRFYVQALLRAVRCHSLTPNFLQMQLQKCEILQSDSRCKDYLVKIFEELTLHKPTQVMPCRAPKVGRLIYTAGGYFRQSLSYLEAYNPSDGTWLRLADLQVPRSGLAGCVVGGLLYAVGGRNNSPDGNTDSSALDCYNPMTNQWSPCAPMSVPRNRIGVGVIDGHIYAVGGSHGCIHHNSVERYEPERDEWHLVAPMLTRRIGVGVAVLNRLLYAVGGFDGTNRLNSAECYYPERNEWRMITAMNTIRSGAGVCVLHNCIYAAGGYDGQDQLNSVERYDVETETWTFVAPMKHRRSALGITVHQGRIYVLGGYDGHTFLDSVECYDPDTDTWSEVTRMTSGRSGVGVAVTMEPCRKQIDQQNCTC

As to `CC(C)(C(=O)/C=C/c1ccc(O)c(O)c1)C(=O)/C=C/c1ccc(O)c(O)c1`, the result in data set [1], in data set [12] and in data set [16] was Active. Moreover, in the data set with HepG2 [2], the inhibition result is “Dose-dependent effect”. Also, the Activity entry was “Non-Toxic” with HepG2 [3], “Dose-dependent effect” in data set [4], “Dose-dependent effect” in data set [5] and “Dose-dependent effect” in [7]. Besides, the outcome in data set [6], in data set [8], in [9], in data set [10], in data set [11] and in [13] was inactive. The outcome in data set [14] and in data set [15] was inactive.
